Experimental data reported in the RNAGym collection of RNA variant scans (doi:10.1126/science.aae0568).
This sample holds only a part of the variants without activity.

B1: tRNA (parent)
chain: GUUCCGUUGGCGUAAUGGUAACGCGUCUCCCUCCUAAGGAGAAGACUGCGGGUUCGAGUCCCGUACGGAACG

Variants of: B1
Experiment: yeast fitness relative to wild type (ratio to wild type); higher = fitter; tRNA-Arg(CCU), competitive growth, 37 C, YPD
Method in brief: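 Variants of the tRNA-Arg(CCU) gene, chemically synthesised with a 3% per-site mutation rate at 69 sites, were placed at the native genomic locus in Saccharomyces cerevisiae. The pooled strains were competed in YPD at 37°C for 24 hours in six parallel replicates. Gene amplicons from the start population and from each end population were read by 100-nucleotide paired-end sequencing. Darwinian fitness relative to wild type came from changes in genotype frequencies; genotypes needed ≥ 100 starting reads, and estimates < 0.5 were set to 0.5.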

Variant	yeast fitness
A21C G58C C60U C66G	≤ 0.5
A20U G41A	0.867
A20U U26A A65C G67C	0.563
A21C C24U U32A C61U	≤ 0.5
A21C U32G	0.617
A21C C31A C49U	0.734
A21C G39A C49A	≤ 0.5
A21G A37C A65U G68C	≤ 0.5
A20U U47C C60G A65U A70G	0.573
A20U G50A U59C G67C	≤ 0.5
A21C U26A C46U C55U	0.608
A20U U59C	0.917
A21C C60A A69G	≤ 0.5
A21C C30U C62A	0.644
A20U G39C C55G	≤ 0.5
A21C C34G A43U	≤ 0.5
A20U G25A C60A A65U A70G	≤ 0.5
A21C C22A U26C	≤ 0.5
A21C C30G C55G A70G	0.532
A21C C27U A45G	0.584
A21C A65C	0.677
A21C A65U	0.697
A21C A65G	0.863
A20U U64A	0.821

Variant	yeast fitness
A20U U64C	0.902
A21C G38C G63C A70U	≤ 0.5
A21C C27U C49U	0.679
A21C U53G C62U G68C	≤ 0.5
A21C A42U U54A	≤ 0.5
A21C A36C	0.697
A21C U32C C46U	0.849
A21G A42C G52A	0.637
A21C C30A A43G C61U	≤ 0.5
A21C U64C	0.835
A20U U64C A69C	0.657
A21C A45C C49U U54C	≤ 0.5
A21C C30G A45G C66A	≤ 0.5
A21C C61U	0.679
A20U G44C C55A	≤ 0.5
A21C C22G A42C U47A	≤ 0.5
A21C A43C A57C	≤ 0.5
A21G A40U	0.914
A21G A40G	0.986
A21G A40C	0.88
A21C U47A C60U G67C A69U	0.574
A21C C34U G51C	≤ 0.5
A21C C24U A37C G39A C49G	≤ 0.5
A21C G38C G44C	0.544

Variant	yeast fitness
A21G A43G	1.04
A21G A43C	0.966
A21C C30A	0.802
A21C C30U	0.734
A21C C22U A43U	0.538
A21C C22G A42C U47A U64C	≤ 0.5
A20U G51A U53G C60G	≤ 0.5
A20U U35C U59A	≤ 0.5
A21C C31G C66U	≤ 0.5
A20U U47G C62G G68A	≤ 0.5
A20U U26C U47C A70G	0.603
A21C U26G U35A A40U	≤ 0.5
A21C A36U C55U	0.626
A21C C24U G25C U26G U59A A70C	≤ 0.5
A21C C34U G56A	0.551
A21C G63A	0.88
A21C C27A C33U A69C	0.625
A21C U32C U64A	0.664
A20U U26A A43G	≤ 0.5
A21G A36G U53A A57U A65U	≤ 0.5
A21C A45C C49U U64C	≤ 0.5
A21G A36G A42U A57G	≤ 0.5
A21G A43U C61A	≤ 0.5
A21C C46G C55U	0.523

Variant	yeast fitness
A21C C31U G38A G39C C49G	≤ 0.5
A21C U28G C66U	≤ 0.5
A21C A42U	0.639
A21G A42U A57U C62U	≤ 0.5
A21C C27G U28A C29U C34U A57G G58C	≤ 0.5
A20U G25A G63A	0.716
A21C G25C U26G U59A	≤ 0.5
A21C C27A A37G A45C	0.529
A21C A37U G58A	≤ 0.5
A21C C22A C34G G44C C62A	0.606
A20U U47A A70G	0.62
A21C C24G A65C G67C	0.718
A21G A40U G52C C55A C66G	0.539
A21C C22U C31U C33U G67A	≤ 0.5
A20U G58A	0.907
A21C A65U G68C	≤ 0.5
A21C U28A	0.738
A21G A42C C61U	0.659
A20U G44A	0.662
A21C C29U	0.824
A21C C34G C60A	≤ 0.5
A21C G48A	0.854
A21C C24G C33A A37G A69C	0.645
A20U G48C	0.84

Variant	yeast fitness
A21G A37G G39C C62U	≤ 0.5
A21C C27A G50C	≤ 0.5
A21C C24U A36C A57U	≤ 0.5
A21C C27U A57U C62G C66U	≤ 0.5
A21C C24U U32A A65C	≤ 0.5
A21C C34U U35C	≤ 0.5
A21C G52A	0.636
A21C G52C	0.511
A21G A43C C60G A69U	≤ 0.5
A21C U28A C55G A57U G67A	≤ 0.5
A21C C30G C34G	0.627
A21C G48A C55U A65C	≤ 0.5
A21C A36U C46U	≤ 0.5
A20U G38A C49A C60G	≤ 0.5
A21C C34U C49U A69U	0.53
A21C C27G C46A C55G	≤ 0.5
A21C G50C	0.584
A21C G50A	0.672
A21G A42U G68C	0.539
A21C C30U A36C	≤ 0.5
A21C G25C A57G	0.516
A20U G39A G51C C55G	≤ 0.5
A21C U59A	0.791
A21C C27U G50A	0.571

Variant	yeast fitness
A20U U26C C30A	≤ 0.5
A21G A36U C61U	≤ 0.5
A21C C55A	0.605
A21C C55U	0.712
A21C C55G	≤ 0.5
A20U G41C G56C G68C	≤ 0.5
A21C C29U U35A C61G	0.707
A20U U35C A57G	0.546
A21C C46U C61G	≤ 0.5
A21C U26G C34U A40G G51A	0.529
A21C C61G G68A	≤ 0.5
A21G A36G G38C C62G	≤ 0.5
A20U U47A A69U	0.619
A21G A42C	0.96
A21G A42U	0.839
A20U U26C C46U G51A	≤ 0.5
A20U U28A A40U C62A	≤ 0.5
A20U G48A U64C	0.589
A20U U32A	0.78
A20U U32C	0.882
A21C A57G G67A	≤ 0.5
A21C A36U C46G C62A A69C	≤ 0.5
A21G A40C A42C C66A	≤ 0.5
A21C U32A C46A U64A A65C	≤ 0.5

Variant	yeast fitness
A21C C34G	0.577
A20U G48A C62G	0.602
A20U G38A C55U A65G	≤ 0.5
A20U U47A	0.673
A20U U28C G44A C46U G48A C60G C62A C66G	0.578
A21C C29U C31G	≤ 0.5
A21C C29A G52C	0.566
A21C G23C G52C A65C	≤ 0.5
A21C G44C G56A G63C G68A A69G	≤ 0.5
A20U G67U	0.681
A20U G38A	0.69
A20U G38C	0.775
A21C A37G C49A	≤ 0.5
A21C C29A G52A C61U	≤ 0.5
A20U U35A G44C	≤ 0.5
A21C G25C U26G A70C	≤ 0.5
A21C G23U U59G	≤ 0.5
A21G A42C C66A	≤ 0.5
A21C G52C G67C	≤ 0.5
A21C A37U	0.646
A21C A37G	0.638
A21C U54A	0.552
A21C U54C	0.845
